{"source": "ChEMBL document CHEMBL1275595", "about": "“Antimicrobial activity of a halocidin-derived peptide resistant to attacks by proteases” (2010)", "test_system": "Staphylococcus aureus", "test": "Antimicrobial activity against methicillin-resistant Staphylococcus aureus CCARM 3696 by radial diffusion assay", "type": "functional, organism-based", "how_it_was_run": "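Radial diffusion. Washed mid-log MRSA (4 × 10^6 CFU) was mixed into 10 ml underlay of 1% agarose and 0.03% TSB in 9 mM NaP/1 mM sodium citrate, pH 7.4. Wells 3 mm wide received 5 μl of peptide at 200 μg/ml in 0.01% acetic acid. After 3 h at 37°C, a 1% agarose/6% TSB overlay was added and plates were incubated overnight. Clear zone diameter was read in units, 0.1 mm = 1 unit.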", "note": "The source made the active and inactive calls. The rule behind the calls is not given here. Bridge positions count the residues as written; N and C are the ends. Peptide text beside a SMILES is read from it. I, II: the chains in the order shown.", "data": [{"smiles": "CC(C)C[C@H](NC(=O)CNC(=O)[C@H](Cc1cnc[nH]1)NC(=O)[C@H](Cc1cnc[nH]1)NC(=O)[C@H](CC(C)C)NC(=O)[C@H](CC(C)C)NC(=O)[C@H](C)NC(=O)[C@H](CCCCN)NC(=O)[C@H](CCCCN)NC(=O)[C@H](Cc1c[nH]c2ccccc12)NC(=O)[C@@H](N)CCCCN)C(=O)N[C@@H](CC(N)=O)C(=O)N[C@@H](CSSC[C@H](NC(=O)[C@H](CC(N)=O)NC(=O)[C@H](CC(C)C)NC(=O)CNC(=O)[C@H](Cc1cnc[nH]1)NC(=O)[C@H](Cc1cnc[nH]1)NC(=O)[C@H](CC(C)C)NC(=O)[C@H](CC(C)C)NC(=O)[C@H](C)NC(=O)[C@H](CCCCN)NC(=O)[C@@H](N)CCCCN)C(=O)N[C@@H](C)C(=O)N[C@@H](CCCCN)C(=O)NCC(=O)N[C@H](C(=O)N[C@@H](CC(C)C)C(=O)N[C@@H](C)C(N)=O)C(C)C)C(=O)N[C@@H](C)C(=O)N[C@@H](CCCCN)C(=O)NCC(=O)N[C@H](C(=O)N[C@@H](CC(C)C)C(=O)N[C@@H](C)C(N)=O)C(C)C", "note": "(I: H-KWKKALLHHGLNCAKGVLA-NH2 / II: H-KKALLHHGLNCAKGVLA-NH2; disulfide I:13-II:11)", "values": [{"measurement": "Activity", "value": "Active"}]}, {"smiles": "CC(C)C[C@H](NC(=O)CNC(=O)[C@H](Cc1cnc[nH]1)NC(=O)[C@H](Cc1cnc[nH]1)NC(=O)[C@H](CC(C)C)NC(=O)[C@H](CC(C)C)NC(=O)[C@H](C)NC(=O)[C@H](CCCCN)NC(=O)[C@H](CCCCN)NC(=O)[C@H](Cc1c[nH]c2ccccc12)NC(=O)[C@@H](N)CCCCN)C(=O)N[C@@H](CC(N)=O)C(=O)N[C@@H](CSSC[C@H](NC(=O)[C@H](CC(N)=O)NC(=O)[C@H](CC(C)C)NC(=O)CNC(=O)[C@H](Cc1cnc[nH]1)NC(=O)[C@H](Cc1cnc[nH]1)NC(=O)[C@@H](N)CC(C)C)C(=O)N[C@@H](C)C(=O)N[C@@H](CCCCN)C(=O)NCC(=O)N[C@H](C(=O)N[C@@H](CC(C)C)C(=O)N[C@@H](C)C(N)=O)C(C)C)C(=O)N[C@@H](C)C(=O)N[C@@H](CCCCN)C(=O)NCC(=O)N[C@H](C(=O)N[C@@H](CC(C)C)C(=O)N[C@@H](C)C(N)=O)C(C)C", "note": "(I: H-KWKKALLHHGLNCAKGVLA-NH2 / II: H-LHHGLNCAKGVLA-NH2; disulfide I:13-II:7)", "values": [{"measurement": "Activity", "value": "Active"}]}, {"smiles": "CC(C)C[C@H](NC(=O)CNC(=O)[C@H](Cc1cnc[nH]1)NC(=O)[C@H](Cc1cnc[nH]1)NC(=O)[C@H](CC(C)C)NC(=O)[C@H](CC(C)C)NC(=O)[C@H](C)NC(=O)[C@H](CCCCN)NC(=O)[C@H](CCCCN)NC(=O)[C@H](Cc1c[nH]c2ccccc12)NC(=O)[C@@H](N)CCCCN)C(=O)N[C@@H](CC(N)=O)C(=O)N[C@@H](CSSC[C@H](NC(=O)[C@H](CC(N)=O)NC(=O)[C@H](CC(C)C)NC(=O)CNC(=O)[C@H](Cc1cnc[nH]1)NC(=O)[C@@H](N)Cc1cnc[nH]1)C(=O)N[C@@H](C)C(=O)N[C@@H](CCCCN)C(=O)NCC(=O)N[C@H](C(=O)N[C@@H](CC(C)C)C(=O)N[C@@H](C)C(N)=O)C(C)C)C(=O)N[C@@H](C)C(=O)N[C@@H](CCCCN)C(=O)NCC(=O)N[C@H](C(=O)N[C@@H](CC(C)C)C(=O)N[C@@H](C)C(N)=O)C(C)C", "note": "(I: H-KWKKALLHHGLNCAKGVLA-NH2 / II: H-HHGLNCAKGVLA-NH2; disulfide I:13-II:6)", "values": [{"measurement": "Activity", "value": "Active"}]}]}
